# How the values were obtained:
# [1] = target: T1, Serine/threonine-protein kinase D2 (Homo sapiens, UniProt Q9BZL6); assay: Inhibition of PKD2 by TR-FRET assay
# T1 sequence (Q9BZL6 whole entry): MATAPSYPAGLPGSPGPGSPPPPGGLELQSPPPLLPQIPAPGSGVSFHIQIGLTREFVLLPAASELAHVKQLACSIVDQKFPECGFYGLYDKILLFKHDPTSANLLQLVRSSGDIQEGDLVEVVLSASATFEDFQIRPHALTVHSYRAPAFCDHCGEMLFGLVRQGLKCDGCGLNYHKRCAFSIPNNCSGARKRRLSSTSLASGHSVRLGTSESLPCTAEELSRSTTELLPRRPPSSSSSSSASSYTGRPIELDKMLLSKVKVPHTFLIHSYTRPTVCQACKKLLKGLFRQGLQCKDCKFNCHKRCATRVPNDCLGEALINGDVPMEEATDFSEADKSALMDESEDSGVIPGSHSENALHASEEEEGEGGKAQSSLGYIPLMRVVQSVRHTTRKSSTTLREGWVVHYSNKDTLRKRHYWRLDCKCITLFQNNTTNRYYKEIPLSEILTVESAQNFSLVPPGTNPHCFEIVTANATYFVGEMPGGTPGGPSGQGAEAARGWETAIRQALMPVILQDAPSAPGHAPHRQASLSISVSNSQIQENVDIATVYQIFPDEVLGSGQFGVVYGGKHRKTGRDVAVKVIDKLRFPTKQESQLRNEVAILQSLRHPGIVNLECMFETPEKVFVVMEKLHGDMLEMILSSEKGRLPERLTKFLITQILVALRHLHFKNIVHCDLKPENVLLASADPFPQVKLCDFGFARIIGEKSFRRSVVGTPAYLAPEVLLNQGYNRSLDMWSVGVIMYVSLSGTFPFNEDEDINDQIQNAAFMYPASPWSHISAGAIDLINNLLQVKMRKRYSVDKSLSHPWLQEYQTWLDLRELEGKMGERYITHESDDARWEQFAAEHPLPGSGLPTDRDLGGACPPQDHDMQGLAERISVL
# [2] = target: T2, Serine/threonine-protein kinase D1 (Homo sapiens, UniProt Q15139); assay: Inhibition of PKD1 assessed as inhibition of HDAC5 neuclear export
# T2 sequence (Q15139 whole entry): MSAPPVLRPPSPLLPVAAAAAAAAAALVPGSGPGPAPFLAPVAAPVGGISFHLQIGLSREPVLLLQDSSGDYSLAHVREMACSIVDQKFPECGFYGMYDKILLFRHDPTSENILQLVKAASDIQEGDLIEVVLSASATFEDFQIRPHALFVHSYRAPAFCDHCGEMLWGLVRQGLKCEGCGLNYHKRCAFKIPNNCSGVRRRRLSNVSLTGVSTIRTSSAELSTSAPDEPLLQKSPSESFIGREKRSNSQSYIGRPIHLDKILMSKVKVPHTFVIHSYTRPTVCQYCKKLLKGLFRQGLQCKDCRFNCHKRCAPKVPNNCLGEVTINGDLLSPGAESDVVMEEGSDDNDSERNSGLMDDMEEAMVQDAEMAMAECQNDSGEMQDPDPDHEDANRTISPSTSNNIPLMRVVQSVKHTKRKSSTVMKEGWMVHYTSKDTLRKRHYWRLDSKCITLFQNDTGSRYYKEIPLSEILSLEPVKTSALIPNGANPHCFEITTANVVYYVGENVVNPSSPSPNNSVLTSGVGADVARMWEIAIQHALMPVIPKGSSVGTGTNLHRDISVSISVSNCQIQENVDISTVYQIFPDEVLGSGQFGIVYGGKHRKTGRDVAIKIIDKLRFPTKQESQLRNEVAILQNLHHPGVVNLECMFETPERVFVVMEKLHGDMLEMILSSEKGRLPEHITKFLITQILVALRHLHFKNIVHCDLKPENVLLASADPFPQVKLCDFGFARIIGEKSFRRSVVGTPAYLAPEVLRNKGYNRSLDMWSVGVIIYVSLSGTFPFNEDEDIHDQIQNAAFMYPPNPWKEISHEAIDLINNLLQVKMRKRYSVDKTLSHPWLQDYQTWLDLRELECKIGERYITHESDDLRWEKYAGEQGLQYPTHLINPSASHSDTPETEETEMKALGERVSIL
# In short: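 Neonatal rat ventricular myocytes infected with adenovirus encoding GFP-HDAC5 and plated on gelatin-coated wells. Cells exposed to compound and stimulated with PGF2α for 2 h, then fixed. Cytoplasmic versus nuclear GFP intensity quantified by high-content imaging.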
# [3] = target: T2, Serine/threonine-protein kinase D1; assay: Inhibition of PKD1 by TR-FRET assay
# In short: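 Full-length wild-type PKD1 expressed and purified from Sf9 cells, 0.2 μg/mL, in 35 mM Tris-HCl pH 7.5, 5 mM MgCl2, 0.02% Tween-20, 20 μM ATP, 1 mM DTT. Reaction started with 2 μM biotinylated syntide-2 and run 50 min at room temperature. Stopped with EDTA plus europium anti-rabbit IgG, anti-phospho-syntide-2 antibody and streptavidin-APC. LANCE TR-FRET 665/615 ratio read after 1 h. 11-point curves in triplicate gave IC50.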
# [4] = Volume of distribution at steady state in Sprague-Dawley rat at 2 mg/kg, iv and 5 mg/kg, po; format: ADME, organism-based; conditions: in vivo, read-out: Vdss
# In short: (§1)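 Rats dosed iv 2 mg/kg (n = 2) or po 5 mg/kg (n = 3) in 10% NMP, 10% Cremophor, 80% pH 4.63 buffer. PK parameters derived from iv dosing, reported as mean ± SD.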
# [5] = Clearance in Sprague-Dawley rat at 2 mg/kg, iv and 5 mg/kg, po; format: ADME, organism-based; conditions: in vivo; in short: as §1
# [6] = Half life in rats after 2 mg/kg intravenous dose; format: ADME, organism-based; set-up: dose 2 mg/kg, route intravenous; conditions: Sprague-Dawley, rat, in vivo; in short: as §1
# [7] = Cmax in rats after 5 mg/kg oral dose; format: ADME, organism-based; set-up: dose 5 mg/kg, route oral; conditions: Sprague-Dawley, rat, in vivo
# [8] = AUC (0 to 8 hrs) in Sprague-Dawley rat at 5 mg/kg, po; format: ADME, organism-based; set-up: time < 8 hr, dose 5 mg/kg, route oral; conditions: plasma
# [9] = Oral bioavailability in Sprague-Dawley rat at 5 mg/kg; format: ADME, organism-based; conditions: in vivo; in short: as §1
Compound,IC50 [1] [nM],EC50 [2] [nM],IC50 [3] [nM],Vd [4] [L/kg],clearance [5] [mL/min/kg],half-life [6] [min],Cmax [7] [nM],AUC(0-t) at 8 h [8] [µM·h],bioavailability [9] [%]
NC(=O)c1cc(N[C@H]2CCNC2)nc(-c2ccnc(NC3CCCCC3)c2)c1,540,> 1000,68,,,,,,
Cn1ccc(Nc2cc(-c3cc(C#N)cc(N4CCNCC4)n3)ccn2)n1,68,428,,,,,,,
c1cc(-c2cc(-c3cn[nH]c3)cc(N3CCNCC3)n2)cc(NC2CCOCC2)n1,2,234,< 1,,,,,,
NC(=O)c1cc(-c2ccnc(Nc3ccccc3Cl)c2)nc(N2CCNCC2)c1,8,478,1,,,,,,
N#Cc1cc(-c2ccnc(Nc3ccccc3)c2)nc(N2CCNCC2)c1,35,378,5,7.8,31,186,231,1.1,18
CC(C)Nc1cc(-c2cc(C(N)=O)cc(N3CCNCC3)n2)ccn1,8,438,1,,,,,,
CC(C)Nc1cc(-c2cc(-c3cn[nH]c3)cc(N3CCNCC3)n2)ccn1,2,92,< 1,,,,,,
NC(=O)c1cc(-c2ccnc(Nc3ccccc3)c2)nc(N2CCNCC2)c1,1,24,1,,,,,,
NCC1CCN(c2cc(C(N)=O)cc(-c3ccnc(NC4CCCCC4)c3)n2)CC1,212,> 1000,46,,,,,,
CCNc1cc(-c2cc(C(N)=O)cc(N3CCNCC3)n2)ccn1,31,> 1000,4,,,,,,
NC(=O)c1cc(N[C@@H]2CCNC2)nc(-c2ccnc(NC3CCCCC3)c2)c1,18,> 1000,2,,,,,,
NC(=O)c1cc(-c2ccnc(NC3CCCCC3)c2)nc(N2CCCC(N)C2)c1 (centres undefined),168,> 1000,14,,,,,,
CC1(C)CN(c2cc(C(N)=O)cc(-c3ccnc(NC4CCCCC4)c3)n2)CCN1,427,> 1000,55,,,,,,
Cn1ccc(Nc2cc(-c3cc(C(N)=O)cc(N4CCNCC4)n3)ccn2)n1,7,674,1,,,,,,

# Further lines, results first:
IC50 [1] [nM],EC50 [2] [nM],IC50 [3] [nM],Vd [4] [L/kg],clearance [5] [mL/min/kg],half-life [6] [min],Cmax [7] [nM],AUC(0-t) at 8 h [8] [µM·h],bioavailability [9] [%],Compound
59,202,6,,,,,,,NC(=O)c1cc(-c2ccnc(NC3CCCC3)c2)nc(N2CCNCC2)c1
62,704,4,,,,,,,c1cc(-c2cc(-c3cc[nH]n3)cc(N3CCNCC3)n2)cc(NC2CCCCC2)n1
238,752,25,,,,,,,CN1CCN(c2cc(C(N)=O)cc(-c3ccnc(NC4CCCCC4)c3)n2)CC1
9,> 1000,1,,,,,,,NC(=O)c1cc(-c2ccnc(NC3CCOCC3)c2)nc(N2CCNCC2)c1
1,17,< 1,,,,,,,c1cc(-c2cc(-c3cn[nH]c3)cc(N3CCNCC3)n2)cc(NC2CCCCC2)n1
,342,,,,,251,0.73,31,FC(F)(F)c1cc(-c2ccnc(NC3CCCCC3)c2)nc(N2CCNCC2)c1
86,831,8,,,,,,,C[C@H]1CN(c2cc(C(N)=O)cc(-c3ccnc(NC4CCCCC4)c3)n2)CCN1
,> 1000,35,35,86,372,31,0.1,5,O=C1NCc2c1cc(-c1ccnc(NC3CCCCC3)c1)nc2N1CCNCC1
76,568,17,,,,,,,FC(F)c1cc(-c2ccnc(NC3CCCCC3)c2)nc(N2CCNCC2)c1
,679,,,,,,,,C[C@@H]1CN(c2cc(C(N)=O)cc(-c3ccnc(NC4CCCCC4)c3)n2)CCN1
,115,1,,,,,,,O=C1NCc2c1cc(N1CCNCC1)nc2-c1ccnc(NC2CCCCC2)c1
,,> 1000,,,,,,,NC(=O)c1cc(-c2ccnc(NC3CCCCC3)c2)nc(N2CCOCC2)c1

# From ChEMBL document CHEMBL1212911, “Identification of potent and selective amidobipyridyl inhibitors of protein kinase D” (J Med Chem, 2010)
